Screening results deposited in PubChem BioAssay by several laboratories.
STAT3 act – increases IL-6 driven STAT3 reporter signal; U3A cells, IL-6 STAT3-luciferase reporter, luminescence; 100% = signal with IL-6 EC80 alone; activation (% of control), % at 5.6 µM; 190,000 tested, 0.91% active;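 active = activation above the screen-wide mean of compound activation plus 3 SD, cut at about 130% in these data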
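Material: STAT3-luciferase reporter U3A cells. Controls: IL-6-treated wells, 100% activation. Read-out: % activation versus median of IL-6-stimulated wells. Probe or stimulus: IL-6 stimulus at 33 ng/mL final. Timing: compound 1 h, then IL-6 6 h at 37 °C. Signal: reporter luminescence signal.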
STAT3 inh – reduces IL-6 driven STAT3 reporter signal. U3A cells, IL-6 STAT3-luciferase reporter, luminescence; host cell line lacks STAT1. inhibition, % at 5.5 µM. 190,000 tested, 0.89% active;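 active = inhibition above the mean inhibition across all screened compounds plus 3 SD, cut at about 44% in these data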
NF-kB neuron act – NF-kB expression increase, human neuronal cells | NF-kB reporter expression; active compounds read high | fold change at 12.5 µM | 190,000 tested, 1.6% active | AID 1239; in the data active = fold change above about 3.3
STAT1 inh – STAT1 signaling inhibition. inhibition, % at 5.5 µM. NIH 3T3 STAT1-luciferase reporter, IFN-gamma, luminescence. 200,000 tested, 0.35% active. AID 920;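 active = inhibition above a set limit, the mean inhibition across all tested compounds plus 3 SD, cut at about 34% in these data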
STAT1 act – STAT1 signaling activation; NIH 3T3 STAT1-luciferase reporter, IFN-gamma, luminescence; 100% = IFN-gamma alone, no compound; activation (% of control), % at 5.5 µM; 200,000 tested, 2.6% active;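 active = activation above the screen-wide mean activation plus 3 SD, cut at about 130% in these data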
APP 5'UTR act – APP 5'UTR luciferase reporter activation. SH-SY5Y APP 5'UTR luciferase reporter, luminescence; zero percent = DMSO vehicle wells. activation, % at 2 µM. 190,000 tested, 1% active. AID 1276;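 active = activation above a set limit, based on mean plus 3 SD of controls, cut at about 140% in these data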
A number is an active result; . = inactive; / = no result shown. Hits are enriched below; roughly 4.9% of the tested compounds scored in any of these assays.

SMILES	STAT3 act	STAT3 inh	NF-kB neuron act	STAT1 inh	STAT1 act	APP 5'UTR act
O=[N+]([O-])c1cccc(-c2nc(-c3ccccc3)no2)c1	139.9	.	3.8	.	137.7	.
CCC(=O)Nc1cccc(-c2cnc3ccccc3n2)c1	.	.	.	.	129	.
COc1ccc(-c2csc(N3CCC(c4ccccc4)C3)n2)cc1 (configuration not stated)	.	.	.	.	.	.
COc1ccc2c(c1OC)C(=O)N1c3ccccc3SC21 (configuration not stated)	.	.	.	.	148.9	.
Cc1cc(NC(=O)CN2C(=O)NC(C)(c3ccc(Cl)cc3)C2=O)no1 (configuration not stated)	.	.	.	.	.	.
Cc1nnc(NC(=O)Cn2nc(C)c3ccccc3c2=O)s1	.	.	.	.	.	.
Cc1ccc(Cl)cc1NC(=S)N1CCC(c2ccccc2)C1 (configuration not stated)	.	.	.	.	.	.
COc1ccc2c(c1)Cc1sc(NC(C)=O)nc1-2	.	.	.	.	146	.
CCCCOC(=O)Nc1ccc(N(C)C)cc1	.	.	4.03	.	144.5	171.3
O=C(Nc1ccc(Br)cn1)c1ccc2nccnc2c1	.	.	/	.	149	.
Clc1cccc(/C=N/Nc2nc(Cl)nc3ccccc23)c1	.	.	.	.	145	/
COC(=O)c1sccc1N/N=C/c1cccc(Oc2ccccc2)c1	.	.	.	.	137.9	176.1
Cc1ccccc1N=C1NC(=O)CS1	.	.	.	.	.	.
COC(=O)CSc1nc2cc(OC)ccc2cc1C#N	.	.	13.8	.	141.5	154.9
O=C(COc1ccc(Cl)cc1)Nc1ccc(Cl)cn1	.	.	.	.	.	.
O=C(Nc1ccon1)c1cc2c(s1)CCCCCC2	.	.	.	.	141	.
COc1ccc2[nH]c(=O)c(-c3nnn(-c4ccccc4)n3)cc2c1	/	/	.	.	.	.
O=C1C(Cl)=C(NC2CCCCC2)C(=O)N1c1ccc(Cl)cc1	.	.	.	.	140.8	.
CCCCNC(=O)Nc1nnc(-c2ccc(OCC)cc2)o1	.	.	.	.	.	.
COc1ccc(Cn2c(SCC#N)nc3ccc(N4CCOCC4)cc3c2=O)cc1	.	.	.	.	136	.
Cc1cc(C(=O)CSc2nnnn2C)c(C)n1C1CC1	.	.	.	.	.	.
O=C(Nc1ccc(F)cc1)C1CCCCC1	.	.	.	.	.	.
Oc1ccc(CN2CCCCC2)c2cccnc12	.	.	10.6	.	.	.
Cc1ccccc1OCc1nc(-c2ccc(Br)o2)no1	.	.	.	.	.	.
CC(SC#N)C(=O)C12CC3CC(CC(C3)C1)C2 (configuration not stated)	.	.	.	.	.	.
SMILES	STAT3 act	STAT3 inh	NF-kB neuron act	STAT1 inh	STAT1 act	APP 5'UTR act
CCn1cc([N+](=O)[O-])c(C(=O)Nc2cc(C)on2)n1	.	.	.	.	.	.
CC1=C/C(=N\OS(=O)(=O)c2ccccc2)C(C(C)C)=CC1=O	.	.	5.9	.	.	.
O=[N+]([O-])c1ccc(N=Cc2sc3ccccc3c2O)cc1	.	.	.	.	.	.
O=C1NC(=S)S/C1=C/c1ccc(Oc2cnccn2)cc1	.	.	.	.	.	.
CCc1ccc(C(=O)Nc2cc(C)ccc2F)s1	.	.	.	.	132	.
CCc1c(C)c2ccc(OCC(=O)N(C)C)c(C)c2oc1=O	.	.	.	.	.	.
CCOC(=O)c1c(C)[nH]c(C(=O)CSc2nccc(C)n2)c1C	.	.	.	.	132	.
CC(C)C(C)NC(=O)COc1ncnc2sccc12 (configuration not stated)	.	.	.	.	.	.
Cc1nn(C(C)(C)C)c(OC(=O)c2cccs2)c1S(=O)(=O)c1ccccc1	.	.	.	.	129	.
O=C(COC(=O)c1n[nH]c2ccccc12)Nc1ccccc1	.	.	.	.	133	.
Cc1nonc1C(=O)N/N=C/c1ccccc1	.	.	.	.	132.4	.
CCCCOC(=O)Nc1ccc(N2CCOCC2)cc1	.	.	.	.	.	.
COc1cccc(-c2cc(=O)c3cc(NC(C)=O)ccc3[nH]2)c1	.	.	.	.	.	.
COc1ccc2c(c1)CCc1c(C(=O)NC3CCCCC3)noc1-2	.	.	.	.	129	145
COc1ccc(-c2nc3ccccn3c2C=O)cc1	.	.	.	.	143	.
CCCNC(=O)c1cc(-c2ccco2)on1	.	.	4.94	.	.	.
Cc1ccc(C(=O)Nc2ccc(N3CCCC3)cc2)c(C)c1	.	.	.	.	.	.
Cc1nc(C)c(-c2csc(Nc3ccc(F)cc3)n2)s1	.	.	.	.	142	.
C/C(=N\NC(=O)c1ccccc1NC(=O)c1ccc(Cl)cc1)c1ccncc1	.	106	.	96	.	.
COc1ccc(C2C(C#N)=C(N)N(c3ccccc3C#N)C3=C2C(=O)CCC3)cc1CN1CCCC1 (configuration not stated)	.	.	.	.	.	.
CC(C)(C)c1ccc(/C=C/C(=O)N2CCOCC2)cc1	.	.	.	.	132	.
CC1(C)Cc2c(sc3nc(-c4cccs4)n(N)c(=O)c23)CO1	.	.	.	.	138	.
Nc1nc(CCOc2ccc(F)cc2)cs1	.	.	.	.	141.4	.
COc1ccc(-n2nnnc2S(=O)(=O)CC(=O)N2CCCCC2)cc1	.	.	.	36.1	.	.
C=CCNc1nc(NCc2ccccc2)c(C#N)c2c1CN(C)CC2	133	.	.	.	.	.
SMILES	STAT3 act	STAT3 inh	NF-kB neuron act	STAT1 inh	STAT1 act	APP 5'UTR act
O=C(CCC1CCCN(c2ncccn2)C1)NCc1ccc(F)c(F)c1 (configuration not stated)	.	.	.	.	.	.
COc1ccccc1-c1ccc(SCc2ccccc2F)nn1	.	.	.	.	129	.
CC(=O)Nc1cc(C(=O)OCC(=O)c2ccc(Cl)cc2Cl)ccc1C	.	.	.	.	.	.
O=C(Nc1nc2cc3c(cc2s1)OCCO3)c1ccncc1	.	.	.	.	132	153
O=C(NNC(=O)C1CCCCC1)c1ccc(Br)cc1	.	.	.	.	.	.
Cc1nc(NC(=O)c2ccccc2[N+](=O)[O-])sc1C(=O)N(C)C	.	.	.	.	.	.
